From the RNAGym collection of RNA variant scans (doi:10.1126/science.aae0568)
This sample holds only a part of the variants without activity.

B1: tRNA (parent)
chain: GUUCCGUUGGCGUAAUGGUAACGCGUCUCCCUCCUAAGGAGAAGACUGCGGGUUCGAGUCCCGUACGGAACG

Variants of: B1
Assay: yeast fitness relative to wild type (ratio to wild type); higher = fitter; tRNA-Arg(CCU), competitive growth, 37 C, YPD
Method in brief: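 Start and end populations of a pooled competition were compared by 100-nucleotide paired-end sequencing of gene amplicons. The Saccharomyces cerevisiae strains carried tRNA-Arg(CCU) gene variants at the native genomic locus, synthesised with a 3% per-site mutation rate at 69 sites, and competed in YPD at 37°C for 24 hours in six parallel replicates. Darwinian fitness relative to wild type was based on the change in genotype frequencies. Genotypes required ≥ 100 starting reads, and estimates < 0.5 were set to 0.5.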

| Variant | yeast fitness |
| --- | --- |
| GUUCCGUUGGUGUAAUGGUAUCGCGUCUCCCUCCUAAGCAGAAGACUGCGGGUUUGAGUCCCGUACGGAACG [C11U A21U G39C C55U] | ≤ 0.5 |
| GUUCCGUUGGUGUGAUGGUAACGCGUCUCCCUCCCAAGGAGAAGACUGCGGGUUCGAGUGCCGUACGGAACG [C11U A14G U35C C60G] | ≤ 0.5 |
| GUUCCGUUGGUGUAAUGGUUACGCGUCUCCCUCCUAAGAAGAAGACUGCGGGUUCGAGUCCCAUACGGAUCG [C11U A20U G39A G63A A70U] | ≤ 0.5 |
| GUUCCGUUGGUGUAAUGGUCACGCCUAUCCCUCCUAUGGAGAAGACUGCGGGUUCGAGUCCCGUACGGAACG [C11U A20C G25C C27A A37U] | ≤ 0.5 |
| GUUCCGUUGGUGUAAUGGUAACGCGUCUCCCUCCUGAGGAGAAGACUCCGGGUUCGAGUCCCGUCCGGAACG [C11U A36G G48C A65C] | 0.675 |
| GUUCCGUUGGUGUACUGGUAACGCGUCUCCCUCCUAAGGAGAAGACUGCGGGUUCGAGUCCCGUACGGAUCG [C11U A15C A70U] | 0.586 |
| GUUCCGUUGGUGUACUGGUAACGCGUAUCCCUCCUAAGCAGAAGACUGCGGGUUCGAGUCCCGUACUGAACG [C11U A15C C27A G39C G67U] | ≤ 0.5 |
| GUUCCGUUGGUGUAAUGGUUACGUGUCUACCUCCUAAGGAGAAGACUGCGGGUUCGAGUCCCGUACGGAACG [C11U A20U C24U C29A] | ≤ 0.5 |
| GUUCCGUUGGUGUUAUGGUAACGCGUCACCCUUCUAAGGAGAAGACUGCGGGUUCGAGUCCCGUACGGAACG [C11U A14U U28A C33U] | 0.535 |
| GUUCCGUUGGUGUAAUGGUUACGCGUCUCCCACCUAAGAAGAAGACUGCGGGUUCGAGUCCCGUCCGGAACG [C11U A20U U32A G39A A65C] | ≤ 0.5 |
| GUUCCGUUGGUGUAAUGGUAGCGCGUCUCCCUCCUAUGGGAAAGACUGCGGGUUCGAGUCCCGUACGGAACG [C11U A21G A37U A40G G41A] | ≤ 0.5 |
| GUUCCGUUGGUGUACUGGUAACGCGUAUCCCUCCUAAGCAGAAGACUGCGGGUUCGAGUCCCUAACGGAACG [C11U A15C C27A G39C G63U U64A] | ≤ 0.5 |
| GUUCCGUUGGUGUAAUGGUCACGCGUCUACUCCCUAAGGAGAAGACUGCGGGUUCGAGUCCCGUCCGGAACG [C11U A20C C29A C31U U32C A65C] | ≤ 0.5 |
| GUUCCGUUGGUGUACUGGUAACGCGUAUCCCUCCUAAGCAGAAGACUGCGGGUUCGAGUCCCGUACGGAACG [C11U A15C C27A G39C] | ≤ 0.5 |
| GUUCCGUUGGUGUACUGGUAUCGAGUCUCCCUACUAAGGAGAAGACUGCGGGUUCGAGUCCCGUAAGGAACG [C11U A15C A21U C24A C33A C66A] | ≤ 0.5 |
| GUUCCGUUGGUGUAAUGGUAGCGCGUCUCCCUCCUAAGGAGAAGACUGCGGGUUCGAGUCCCGCACGGAACG [C11U A21G U64C] | 0.945 |
| GUUCCGUUGGUGUAAUGGUGAACCGUCGCCCUCCUAAGGAGAGGACUGCGGGUUCGGGUCCCGUACGGAACG [C11U A20G C22A G23C U28G A43G A57G] | ≤ 0.5 |
| GUUCCGUUGGUGUACUGGUAACGCGUGUCUCUCCUAAGGAGAAGAAUGCGGGUUCGAGUCCCGUACGGAACG [C11U A15C C27G C30U C46A] | ≤ 0.5 |
| GUUCCGUUGGUGUAAUGGUAACGCGUCUCCCUCCUGAGGAGAAGACUGCGGGUUCGAGUCCCGUACGGAGCG [C11U A36G A70G] | 0.672 |

| Variant | yeast fitness |
| --- | --- |
| GUUCCGUUGGUGUAGUGGUAACGCGUCUCCCUCCUAAGGAGAAGACUGCGGGUUCGAGUCCCCUAUGGAACG [C11U A15G G63C C66U] | ≤ 0.5 |
| GUUCCGUUGGUGUAUUGGUAACGCGUCUCCCUCCUAAGGAGAAGACUGCGGAUUCGAGUCGCGUACGGAACG [C11U A15U G52A C61G] | ≤ 0.5 |
| GUUCCGUUGGUGUAAUGGUUACGCGUCUCCCUCCUGAGGAGAAGACUGCGGGUUGGAGUCCCGUACGGAACG [C11U A20U A36G C55G] | ≤ 0.5 |
| GUUCCGUUGGUGUAAUGGUAGCGCGUCUCCCUCCUAAGGAGAAGACUGCGGGUUCGAGUCCCGUACGGACCG [C11U A21G A70C] | 0.818 |
| GUUCCGUUGGUGUAUUGGUAACGCGCCUCCCUCCUAAGGAGAAGACUGAGGGUUCGAGUCCCGUACGGAACG [C11U A15U U26C C49A] | ≤ 0.5 |
| GUUCCGUUGGUGUAAUGGUCAGGCGUCUCCCUCCUAAGGAGAAGACUGCGGGUUCGAGUCCCGUGCGGACCG [C11U A20C C22G A65G A70C] | ≤ 0.5 |
| GUUCCGUUGGUGUAGUGGUAACGCGUCUCCCUCCUAAGGAGAAGAUUGCGGGUUCGAGUCCCGUACGGAACG [C11U A15G C46U] | 0.961 |
| GUUCCGUUGGUGUUAUGGUAACGCGUCUCCCUCCUAAGGGGCAGACUGCGGGUUCGAGUCCCGUACGGAACG [C11U A14U A40G A42C] | ≤ 0.5 |
| GUUCCGUUGGUGUAAUGGUCACGCGUCUGCCUCCUAAGGAGGAGACUGCGGGUUCCAAUCCCGUACGGAACG [C11U A20C C29G A42G G56C G58A] | ≤ 0.5 |
| GUUCCGUUGGUGUAUUGGUAACGCGUCUCCCUCAUAAGGAGAAGACUGCGGGUUCGAGUCCCGUACGGAACG [C11U A15U C34A] | 0.588 |
| GUUCCGUUGGUGUAUUGGUAACGCGUCUCCCUCCUAAGGAGAAGACUGCGAGUUCCAGUCCCGUACGGAACG [C11U A15U G51A G56C] | ≤ 0.5 |
| GUUCCGUUGGUGUAUUGGUAACGCGUCUCCCUCCUAAAGAGAAGACUGCGGGUUCGAGUCCCGUACGGAACG [C11U A15U G38A] | ≤ 0.5 |
| GUUCCGUUGGUGUACUGGUAGCGGGUCACCCUCCUAAGGAGAAGACUGCGGGUUCGAGUCUCGUACGGAACG [C11U A15C A21G C24G U28A C61U] | ≤ 0.5 |
| GUUCCGUUGGUGUAAUGGUAGCGCGUCUCCCUCCUAAGGAGAAGACUGCGGGUUCGAGUCCUGUACGGAACG [C11U A21G C62U] | 0.648 |
| GUUCCGUUGGUGUAAUGGUAACGCGUCUCCCUCCUGAGGAGAAGAUUGCGGGUUCAAGUCCCGUACGGAACG [C11U A36G C46U G56A] | ≤ 0.5 |
| GUUCCGUUGGUGUACUGGUAACGCGUCUCUCUCCUAAGGAGCAGACUGCGGGUUCGAGUCCCGUACGGAACG [C11U A15C C30U A42C] | ≤ 0.5 |
| GUUCCGUUGGUGUAAUGGUAUCGCGUAUCCCUCAUUAGGAGAAGACCGCGGGUUCGAGUCCCGUACGGAACG [C11U A21U C27A C34A A36U U47C] | ≤ 0.5 |
| GUUCCGUUGGUGUAAUGGUAACGCGUCUCCCUCCUGAGGAGAAAAUUGCGGGUUCGAGUCCCGUACGGAACG [C11U A36G G44A C46U] | 0.993 |
